Data as given in ChEMBL document CHEMBL3797027, “Potent anti-proliferative actions of a non-diuretic glucosamine derivative of ethacrynic acid” (Bioorg Med Chem Lett, 2016).
The source made the active and inactive calls. No cut-off for these calls is given here.

Experiments:
[1] = test system: NCI-H1299; experiment: Induction of ROS generation in human H1299 cells at 20 and 40 uM incubated for 3 hrs by DCFDA staining based fluorescence microscopy; assay type: functional, cell-based
Method in brief: (§1)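 After 3 h exposure at different concentrations, DCFH-DA fluorescence was imaged by fluorescence microscopy. H2O2 (25 µM) served as positive control. In some wells, cells were pretreated with 3 mM N-acetylcysteine before compound addition.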

[2] = Cytotoxic activity against human MCF10A cells assessed as inhibition of cell proliferation incubated for 72 hrs by MTT assay; assay type: cell-based; details: mcf-10a
Method in brief: (§2)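 MTT cell survival assay. IC50 is the concentration that inhibits tumour cell proliferation by 50%, read from cell survival curves. Values are given as mean ± SD of three independent experiments.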

[3] = test system: NCI-H1299; experiment: Induction of cell cycle arrest in p53 deficient human H1299 cells assessed as accumulation at G2/M phase incubated for 24 hrs by propidium iodide staining based flow cytometry; assay type: functional
[4] = Cytotoxic activity against human HT1080 cells assessed as inhibition of cell proliferation incubated for 72 hrs by MTT assay; assay type: functional, cell-based; details: HT-1080, 72 h; method in brief: as §2
[5] = test system: HCT-116; experiment: Reduction in cellular total thiol levels in human HCT116 cells incubated for 3 hrs by Ellman's reagent based assay; assay type: functional, cell-based
Method in brief: (§3)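 Cells exposed to 0–40 µM compound for 3 h, then trypsinized. Total thiols in cell extracts were quantified with Ellman's reagent.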

[6] = test system: NCI-H1299; experiment: Reduction in cellular total thiol levels in human H1299 cells incubated for 3 hrs by Ellman's reagent based assay; assay type: functional, cell-based; method in brief: as §3
[7] = test system: MCF7; experiment: Cytotoxic activity against human MCF7 cells assessed as inhibition of cell proliferation incubated for 72 hrs by MTT assay; assay type: functional, cell-based; details: MCF7, 72 h; method in brief: as §2
[8] = Potency index, ratio of IC50 for ethacrynic acid to IC50 for test compound for cytotoxic activity against human HT1080 cells assessed as inhibition of cell proliferation incubated for 72 hrs by MTT assay; assay type: functional, HT-1080
Method in brief: (§4)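 Index is the reference IC50 divided by the test IC50. Both IC50s were taken from MTT cell survival curves, each as mean ± SD of three independent experiments.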

[9] = test system: HCT-116; experiment: Reduction in cellular total thiol levels in human HCT116 cells at 40 uM incubated for 3 hrs by Ellman's reagent based assay; assay type: functional; method in brief: as §3
[10] = Potency index, ratio of IC50 for ethacrynic acid to IC50 for test compound for cytotoxic activity against human SF188 cells assessed as inhibition of cell proliferation incubated for 72 hrs by MTT assay; assay type: functional, SF-188
[11] = test system: MDA-MB-468; experiment: Potency index, ratio of IC50 for ethacrynic acid to IC50 for test compound for cytotoxic activity against human MDA-MB-468 cells assessed as inhibition of cell proliferation incubated for 72 hrs by MTT assay; assay type: functional
[12] = test system: Mus musculus; experiment: Toxicity in mouse assessed as induction of diarrhea at 120 mg/kg/week for 2 weeks; assay type: organism-based; details: in vivo, 336 h
[13] = test system: Mus musculus; experiment: Toxicity in mouse assessed as induction of stress at 120 mg/kg/week for 2 weeks; assay type: organism-based; details: in vivo, 336 h
[14] = test system: MCF7; experiment: Potency index, ratio of IC50 for ethacrynic acid to IC50 for test compound for cytotoxic activity against human MCF7 cells assessed as inhibition of cell proliferation incubated for 72 hrs by MTT assay; assay type: functional
[15] = test system: Mus musculus; experiment: Toxicity in mouse assessed as induction of tremors at 120 mg/kg/week for 2 weeks; assay type: organism-based; details: in vivo, 336 h
[16] = test system: HCT-116; experiment: Increase in cleaved PARP protein expression in wild type p53 expressing human HCT116 cells at 10 to 40 uM by Western blot method; assay type: functional, cell-based
Method in brief: (§5)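 H1299 (p53-null), HCT116 (p53 wild type) and MDA-MB-231 (p53 mutant) cells were treated, then lysates were immunoblotted for p53, p21, PUMA and PARP. β-Actin served as loading control.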

[17] = test system: NCI-H1299; experiment: Induction of ROS generation in human H1299 cells at 20 and 40 uM incubated for 3 hrs after pre-incubation with 3 mM NAC for 1 hr by DCFDA staining based fluorescence microscopy; assay type: functional, cell-based; method in brief: as §1
[18] = test system: HCT-116; experiment: Induction of ROS generation in human HCT116 cells at 20 and 40 uM incubated for 3 hrs by DCFDA staining based fluorescence microscopy; assay type: functional, cell-based; method in brief: as §1
[19] = test system: MDA-MB-231; experiment: Increase in p21 (waf1/cip1) protein expression in p53 mutant expressing human MDA-MB-231 cells at 10 to 40 uM by Western blot method; assay type: functional, cell-based; method in brief: as §5
[20] = target: Glutathione S-transferase P (Homo sapiens) (UniProt P09211); experiment: Inhibition of GSTP1 in human MDA-MB-231 cells assessed as reduction in GST-pi activity pre-incubated for 3 hrs followed by chlorodinitrobenzene and reduced glutathione addition by photometric assay
[21] = test system: NCI-H1299; experiment: Reduction in cellular total thiol levels in human H1299 cells at 40 uM incubated for 3 hrs by Ellman's reagent based assay; assay type: functional; method in brief: as §3
[22] = Cytotoxic activity against human SKBR3 cells assessed as inhibition of cell proliferation incubated for 72 hrs by MTT assay; assay type: functional, cell-based; details: SK-BR-3, 72 h; method in brief: as §2
[23] = test system: HT-29; experiment: Cytotoxic activity against human HT-29 cells assessed as inhibition of cell proliferation incubated for 72 hrs by MTT assay; assay type: functional, cell-based; details: HT-29, 72 h; method in brief: as §2
[24] = test system: Mus musculus; experiment: Toxicity in mouse assessed as induction of weight loss at 120 mg/kg/week for 2 weeks; assay type: organism-based; details: in vivo, 336 h
[25] = test system: HT-29; experiment: Potency index, ratio of IC50 for ethacrynic acid to IC50 for test compound for cytotoxic activity against human HT-29 cells assessed as inhibition of cell proliferation incubated for 72 hrs by MTT assay; assay type: functional; method in brief: as §4
[26] = test system: MDA-MB-231; experiment: Induction of ROS generation in human MDA-MB-231 cells at 20 and 40 uM incubated for 3 hrs after pre-incubation with 3 mM NAC for 1 hr by DCFDA staining based flow cytometry; assay type: functional, cell-based
Method in brief: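 Cells were exposed for 3 h to compound, or to 25 µM H2O2 as positive control. Where indicated, 3 mM N-acetylcysteine was given 1 h before treatment. Pellets were stained with DCF-DA for 30 min, and intracellular ROS was read as fluorescence shift by flow cytometry against untreated controls.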

[27] = Potency index, ratio of IC50 for ethacrynic acid to IC50 for test compound for cytotoxic activity against human H1299 cells assessed as inhibition of cell proliferation incubated for 72 hrs by MTT assay; assay type: functional; method in brief: as §4
[28] = Potency index, ratio of IC50 for ethacrynic acid to IC50 for test compound for cytotoxic activity against human SKBR3 cells assessed as inhibition of cell proliferation incubated for 72 hrs by MTT assay; assay type: functional, SK-BR-3
[29] = test system: MDA-MB-231; experiment: Reduction in cellular total thiol levels in human MDA-MB-231 cells at 40 uM incubated for 3 hrs by Ellman's reagent based assay; assay type: functional; method in brief: as §3
[30] = test system: NCI-H1299; experiment: Increase in cleaved PARP protein expression in p53 deficient human H1299 cells at 10 to 40 uM by Western blot method; assay type: functional, cell-based; method in brief: as §5
[31] = test system: MDA-MB-468; experiment: Cytotoxic activity against human MDA-MB-468 cells assessed as inhibition of cell proliferation incubated for 72 hrs by MTT assay; assay type: functional, cell-based; details: MDA-MB-468, 72 h; method in brief: as §2
[32] = test system: HCT-116; experiment: Induction of ROS generation in human HCT116 cells at 20 and 40 uM incubated for 3 hrs after pre-incubation with 3 mM NAC for 1 hr by DCFDA staining based fluorescence microscopy; assay type: functional, cell-based; method in brief: as §1
[33] = test system: MDA-MB-231; experiment: Induction of ROS generation in human MDA-MB-231 cells at 20 and 40 uM incubated for 3 hrs by DCFDA staining based fluorescence microscopy; assay type: functional, cell-based; method in brief: as §1

Chain of Glutathione S-transferase P (Homo sapiens) (P09211 2-210 limits assumed): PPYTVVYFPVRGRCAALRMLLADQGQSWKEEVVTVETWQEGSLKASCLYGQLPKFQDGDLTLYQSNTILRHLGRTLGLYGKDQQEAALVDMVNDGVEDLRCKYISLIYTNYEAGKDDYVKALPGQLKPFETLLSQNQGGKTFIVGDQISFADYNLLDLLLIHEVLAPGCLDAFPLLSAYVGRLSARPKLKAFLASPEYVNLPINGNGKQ

Q: For `C=C(CC)C(=O)c1ccc(OCC(=O)N[C@@H]2[C@@H](O)[C@H](O)[C@@H](CO)O[C@H]2O)c(Cl)c1Cl`, which Activity [1] is on record?
A: Active

Q: What about the Activity [2] of the same molecule?
A: Non-toxic

Q: What about the Activity [3] of the same molecule?
A: Dose-dependent effect

Q: What about the IC50 [4] of the same molecule?
A: 16.3 µM

Q: And the Activity [5]?
A: Dose-dependent effect

Q: What about the Activity [6] of the same molecule?
A: Dose-dependent effect

Q: What about the IC50 [7] of the same molecule?
A: 10.1 µM

Q: What about the “Ratio IC50” value [8] of the same molecule?
A: 3

Q: What about the Imax [9] of the same molecule?
A: 58%

Q: What about the “Ratio IC50” value [10] of the same molecule?
A: 3

Q: And the “Ratio IC50” value [11]?
A: 3

Q: And the Activity [12]?
A: Non-toxic

Q: And the Activity [13]?
A: Non-toxic

Q: And the “Ratio IC50” value [14]?
A: 3

Q: And the Activity [15]?
A: Non-toxic

Q: What about the Activity [16] of the same molecule?
A: Active

Q: What about the Activity [17] of the same molecule?
A: inactive

Q: And the Activity [18]?
A: Active

Q: What about the Activity [19] of the same molecule?
A: Active

Q: And the Activity [20]?
A: Dose-dependent effect

Q: What about the Imax [21] of the same molecule?
A: 58%

Q: What about the IC50 [22] of the same molecule?
A: 16.1 µM

Q: And the IC50 [23]?
A: 21.7 µM

Q: What about the Activity [24] of the same molecule?
A: Non-toxic

Q: And the “Ratio IC50” value [25]?
A: 3

Q: And the Activity [26]?
A: inactive

Q: And the “Ratio IC50” value [27]?
A: 3

Q: What about the “Ratio IC50” value [28] of the same molecule?
A: 3

Q: What about the Imax [29] of the same molecule?
A: 58%

Q: What about the Activity [30] of the same molecule?
A: Active

Q: What about the IC50 [31] of the same molecule?
A: 18.4 µM

Q: What about the Activity [32] of the same molecule?
A: inactive

Q: What about the Activity [33] of the same molecule?
A: Active
